Assay outcomes deposited in PubChem by The Scripps Research Institute Molecular Screening Center.
Compounds with a hit are over-represented: about 1.9% of the library has one in this group of screens.
M4 PAM: potentiates acetylcholine response at human M4 receptor; P08173; CHO-K1 hM4/Gqi5, Fluo-8 calcium fluorescence, ACh EC20; 0% = ACh EC20, 100% = maximal ACh; activation, % at 3 µM; 360,000 compounds, 0.4% hits; AID 624126;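 active means activation above its plate's cutoff, the mean activation of sample wells plus 3 SD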
Target sequence (P08173 whole entry, looked up): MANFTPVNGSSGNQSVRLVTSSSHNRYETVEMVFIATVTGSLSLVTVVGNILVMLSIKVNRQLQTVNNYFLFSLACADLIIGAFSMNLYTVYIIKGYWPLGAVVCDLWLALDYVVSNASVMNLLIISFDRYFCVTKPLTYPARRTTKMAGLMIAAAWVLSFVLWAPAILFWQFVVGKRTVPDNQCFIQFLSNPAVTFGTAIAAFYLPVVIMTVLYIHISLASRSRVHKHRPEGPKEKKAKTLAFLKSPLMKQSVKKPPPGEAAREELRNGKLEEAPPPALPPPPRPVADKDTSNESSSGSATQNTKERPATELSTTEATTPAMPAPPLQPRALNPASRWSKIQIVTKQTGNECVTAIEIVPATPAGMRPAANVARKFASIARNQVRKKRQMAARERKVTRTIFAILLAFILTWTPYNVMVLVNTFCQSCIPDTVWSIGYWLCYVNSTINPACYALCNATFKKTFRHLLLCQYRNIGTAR
M4 ag: CHRM4 agonism in calcium assay; activation, % at 3 µM; P08173; CHO-K1 hM4/Gqi5, Fluo-8 calcium fluorescence; vehicle 0%, full acetylcholine response 100%; 360,000 compounds, 0.14% hits;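 active means activation above the run mean over all test wells plus 3 SD, cut at about 32% in these data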;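 further: peak over basal fluorescence ratio per well then scaled between controls; 0% = DMSO wells and 100% = acetylcholine at EC100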
CHRM5 PAM: potentiates acetylcholine response at human M5 receptor; P08912; CHO-K1 hM5, Fluo-8 calcium, ACh EC20 PAM; 0% = ACh EC20, 100% = ACh EC100; activation, % at 3 µM; 360,000 compounds, 0.3% hits; AID 624038;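 active means activation above the run cutoff, the mean activation of all test compounds plus 3 SD, cut at about 18% in these data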
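System: CHO-K1 cell line with stable human muscarinic M5 receptor expression | Also added: EC20 acetylcholine as agonist stimulus | Compound: One concentration, 3 µM final (nominal) | Timing: Fluo-8 loading 80 min at 37 °C plus 30 min room temperature | Measured by: Fluo-8 calcium dye fluorescence, kinetic read | Read-out basis: % activation, ACh-normalized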
M4 antag: CHRM4 antagonism in calcium assay; CHO-hM4 cells, ACh EC80, Fluo-8 calcium fluorescence; inhibition, % at 3 µM; 360,000 compounds, 0.73% hits; P08173; AID 624125;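 active means inhibition above its plate's cutoff, the mean inhibition of sample wells plus 3 SD, cut at about 27% in these data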;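 further: 0% = acetylcholine EC80 with DMSO and 100% = DMSO without agonist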
M5 antag: CHRM5 antagonism in calcium assay; P08912; CHO-hM5 cells, Fluo-8 calcium fluorescence, ACh EC80; inhibition, % at 3 µM; 360,000 compounds, 0.59% hits;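 active means inhibition above a per-plate cutoff, the mean of that plate's test compounds plus 3 SD, cut at about 27% in these data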;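 further: 0% = acetylcholine EC80 with DMSO and 100% = DMSO without agonist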
CHRM5 agonist: agonists of human muscarinic M5 receptor (CHRM5). CHO-K1 hM5 cells, Fluo-8 calcium fluorescence; 0% DMSO wells, 100% maximal acetylcholine response. activation, % at 3 µM. 360,000 compounds, 0.19% hits;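 active means activation above the run's mean over test compounds plus 3 SD, cut at about 23% in these data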;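 further: signal is peak over basal fluorescence ratio across the kinetic read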
* marks the source's active call; other numbers are inactive results; ! = not active in a repeat.

SMILES	M4 PAM	M4 ag	CHRM5 PAM	M4 antag	M5 antag	CHRM5 agonist
Cc1cccc(C)c1NC(=O)C1CCCN1S(=O)(=O)c1ccc2c(c1)n(C)c(=O)c(=O)n2C (stereo not drawn)	-5.1	2.3	-10.6	10.6	3.1	-2.0
CSC1=NSC2=NC(=O)/C(=C\c3cccs3)C(=N)N12	-1.2	1.5	-0.4	2.8	-1.8	4.5
Cc1ccc(CN2C(=O)C(F)(F)Oc3ccc(C)cc32)cc1	1.0	-0.8	-3.2	4.5	5.4	-0.7
CCOC(=O)c1ccccc1Cc1nc2ccccc2c(=O)[nH]1	-6.4	0.7	-21.0	-1.6	43.7*	-10.4
Nc1c(C(=O)c2ccc(Cl)cc2)sc2nc3c(cc12)CCC3	23.0*	1.4	-1.7	9.8	6.8	-1.8
CN(CC(=O)Nc1cccc2ccccc12)C(=O)c1ccc(F)cc1F	23.1*	3.2	-0.4	-12.4	9.5	-0.4
COc1ccc(-c2csc(NC(=S)NC(=O)c3ccc4ccccc4c3)n2)cc1OC	6.2	1.0	18.4*	-0.4	-28.3	-1.2
COc1ccc(/C=C2\SC(=S)N(CCC(=O)N(CCO)Cc3ccccc3)C2=O)cc1OC	37.1*	5.1	7.6	17.5	-5.0	-1.8
O=C(COc1ccc(Br)cc1)NC1CC1	-3.0	1.3	-6.1	9.0	13.4	1.0
O=C(O)Cc1ccc2oc(-c3cccnc3)nc2c1	11.4	2.1	-2.0	-1.6	1.0	-2.1
COc1ccc(-c2cc(C(=O)Nc3cc(C)nn3-c3ccccc3)no2)cc1	17.9*	-0.3	-4.5	-1.8	-0.6	0.7
CCCCC(=O)Nc1ccc2c(c1)nc1n2CCOC1	2.2	0.5	-1.1	-9.0	-5.5	-0.5
Cc1ccc(S(=O)(=O)/C(=C\N(C)C)c2cnc(Cl)s2)cc1	5.1	1.8	2.2	0.8	7.7	-2.9
Fc1ccc(C2=CC(c3ccc(Br)o3)n3ncnc3N2)cc1 (stereo not drawn)	-6.8	2.9	-6.1	1.8	-0.3	2.9
CCNC(=S)NNC(=O)CC(C)C	-3.2	0.9	6.9	0.3	-5.8	-1.7
c1ccc(CC2CCN(C3=Nc4cccc5cccc3c45)CC2)cc1	-18.1	7.0	-28.1	27.2*	17.2	-13.2
CCC1CCCCN1CCCNC(=O)c1cn(CC)c2ccc(S(=O)(=O)N(C)C3CCCCC3)cc2c1=O (stereo not drawn)	-10.6	-0.1	-4.3	32.8*	2.3	-7.6
CC(=O)c1ccc(S(=O)c2ccccc2)cc1 (stereo not drawn)	33.7*	1.8	1.9	-3.2	0.3	-4.8
CN1CCN(S(=O)(=O)c2ccc(NC(=O)c3ccccc3Cl)cc2)CC1	-3.6	0.7	-3.8	2.4	6.6	-4.4
O=C(CN(Cc1ccco1)C(=O)c1ccc(F)cc1F)Nc1ccccc1C(F)(F)F	23.4*	1.3	9.9	-10.2	-4.8	0.2
Cc1c(C(=O)Nc2ccncc2)sc2nc(-c3ccccc3)cn12	-5.9	26.5	-13.2	-5.6	4.6	10.1
COc1ccc(-c2n(CC(=O)OC3CC(C)CCC3C(C)C)c3ccccc3[n+]2C)cc1 (stereo not drawn)	-14.7	4.0	-17.6	22.5	39.9*	-6.6
O=C(Nc1ccccc1N1CCOCC1)c1ccccc1NS(=O)(=O)c1ccc(F)cc1	3.0	4.3	-14.1	-5.3	6.1	0.5
O=C(Cc1ccccc1)N1CCc2[nH]nc(-c3ccccc3)c2C1	18.0*	10.1	9.4	14.8	14.3	-3.5
Cc1ccc2c(Cl)c(C(=O)NCC(c3ccco3)N3CCCC3)sc2c1 (stereo not drawn)	-6.3	-0.7	-11.8	2.8	27.4*	-8.1
SMILES	M4 PAM	M4 ag	CHRM5 PAM	M4 antag	M5 antag	CHRM5 agonist
COc1ccc(C(=O)NNC(=S)NC(=O)c2ccc(OC)cc2)cc1	-12.6	54.0*	-12.8	9.2	12.4	19.9
O=C(Cn1c(=O)c2cccn2c2ccc(F)cc21)N1CCN(c2ccc(F)cc2)CC1	-5.3	2.0	-9.9	2.6	28.2*	-2.5
O=C(Nc1cccc(C(F)(F)F)c1)C1CCN(S(=O)(=O)c2ccc(N3CCCC3=O)cc2)CC1	-7.3	17.3	-13.9	22.1	36.9*	1.9
CN(C)c1ccc(/C=C/c2cccc[n+]2[O-])cc1	-2.0	1.4	0.5	3.4	6.5	6.3
CCOc1cc(N2CCOCC2)c(OCC)cc1NC(=O)CSc1ncn[nH]1	0.0	0.8	-3.2	1.4	13.8	3.0
O=C(NCc1ccco1)c1ccc2c(c1)C(=O)N(C1CCCCC1)C2=O	32.1*	0.4	2.0	14.2	-1.8	3.1
CC(C)(C)NC(=O)C(c1ccccn1)N(C(=O)c1csnn1)C1CCCCC1 (stereo not drawn)	4.2	1.0	8.9	1.8	-7.9	0.1
Cc1nonc1CN(C)C(=O)CC1C(=O)NCCN1Cc1ccc(F)c(F)c1 (stereo not drawn)	-3.8	-0.1	-2.0	-1.8	-1.5	-2.8
Cc1oc(-c2ccc(Cl)cc2)nc1CS(=O)CC(=O)NCc1ccccc1 (stereo not drawn)	20.6*	2.0	0.2	-2.2	7.5	-3.5
CC(C)(C)C1CCc2c(C(=O)NNC(=O)CCCC(=O)O)csc2C1 (stereo not drawn)	-0.6	-0.3	-5.2	19.2	7.3	-2.4
CCOC(=O)/C(CCC[N+](C)(CC)CC)=N\O	-16.1	0.9	-18.1	26.1	60.3*	-7.7
CSS(=O)(=O)c1cccc2cccnc12	-4.4	1.1	-5.7	12.2	6.7	0.9
COc1cccc(/C=N/NC(=O)c2cccc3ccccc23)c1OC	0.5	2.1	-0.2	6.4	-1.4	1.3
COc1cccc(-n2nnnc2SCC(=O)NC2CCCCC2)c1	1.3	1.0	2.0	5.6	2.2	-2.5
O=C(CN1CCN(c2ccc(O)cc2)CC1)NC(=O)NCc1ccco1	11.3	0.8	18.6*	-14.4	-8.3	-0.3
Cc1c(CC(=O)O)c(=O)oc2c(C)c3occ(-c4ccccc4)c3cc12	-16.1	-1.0	-0.9	45.9*	12.8	-5.7
CCSc1nc(N)c(NC(=O)c2ccc(Br)o2)c(=O)[nH]1	-2.7	1.1	1.1	8.3	6.0	-2.7
Cc1ccc(Cc2c(-c3ccc(Cl)cc3)nc3cc(C)ccn23)cc1	3.2	-0.6	-1.7	-5.0	4.1	-2.4
COCCN(C(=O)CSc1n[nH]c(-c2ccccc2)n1)c1c(N)n(CC(C)C)c(=O)[nH]c1=O	10.6	0.1	2.7	-5.1	5.4	2.0
COc1ccc(NC(=O)c2cc(CC(C)C)nc3ccccc23)cc1	-0.5	6.7	-0.7	-33.9	-0.4	-10.6
C[N+]1(CC#CC(O)(c2ccccc2)c2ccccc2)CCCC1	-17.7	0.3	-18.1	98.9*	98.8*	-7.6
Cn1c(CCN2CCN(c3ccccn3)CC2)nc2cc(NS(=O)(=O)c3ccc(Cl)cc3)ccc21	-13.5	20.4	-15.8	21.2	27.4*	-6.6
